In ChEMBL document CHEMBL1140145, “Identification of non-nucleoside DNA synthesis inhibitors of vaccinia virus by high-throughput screening” (J Med Chem, 2008):
The source made the active and inactive calls. No cut-off for these calls is given here.

Columns and labels:
[1] = Cytotoxicity against african green monkey BSC1 cells after 20 hrs WST-1 based assay; assay type: cell-based, BSC-1; settings: chlorocebus aethiops, read-out: TC50
Procedure, shortened: (§1)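 Uninfected BS-C-1 cells in phenol red-free medium, seeded 5000 (20 h), 1000 (3-day) or 200 (5-day) cells/well, exposed next day to compound in two-fold serial dilutions (top 200 µM; 1% DMSO final) at 37°C. WST-1 added 30 min, A450 read. Triplicates; percent cytotoxicity vs DMSO fitted four-parameter sigmoidal for TC50.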

[2] = system: Vaccinia virus; assay: Antiviral activity against Vaccinia virus WR in BSC1 cells assessed as protection from virus-induced lysis of cell monolayer after 20 hrs; assay type: functional, organism-based; settings: Orthopoxvirus vaccinia, BSC-1, 20 h
[3] = system: Vaccinia virus; assay: Antiviral activity against Vaccinia virus WR in BSC1 cells assessed as reduction in plaque formation after 20 hrs; assay type: functional, organism-based; settings: Orthopoxvirus vaccinia, BSC-1, 20 h
[4] = system: Vaccinia virus; assay: Antiviral activity against Vaccinia virus WR in BSC1 cells assessed as retention of antiviral potency by measuring exogenous double stranded DNA trapping; assay type: functional, organism-based; settings: Orthopoxvirus vaccinia, BSC-1
[5] = system: Vaccinia virus; assay: Inhibition of Vaccinia virus DNA synthesis in by rapid plate assay; assay type: functional, organism-based; settings: Orthopoxvirus vaccinia
[6] = Cytotoxicity against african green monkey BSC1 cells up to 200 uM after 20 to 120 hrs WST-1 based assay; assay type: cell-based; settings: chlorocebus aethiops, bsc-1; procedure, shortened: as §1
[7] = system: Vaccinia virus; assay: Antiviral activity against Vaccinia virus WR in BSC1 cells assessed as protection from virus-induced lysis of cell monolayer up to 200 uM after 20 hrs; assay type: functional, organism-based; settings: Orthopoxvirus vaccinia, BSC-1
[8] = system: Vaccinia virus; assay: Antiviral activity against Vaccinia virus WR in BSC1 cells assessed as reduction in plaque formation up to 200 uM after 20 hrs; assay type: functional, organism-based; settings: Orthopoxvirus vaccinia, BSC-1

| Compound | CC50 at 20 h [1] | EC50 [2] | EC50 [3] | Activity [4] | IC50 [5] | Activity [6] | Activity [7] | Activity [8] |
| --- | --- | --- | --- | --- | --- | --- | --- | --- |
| Cc1nc2ccccc2c2oc(C(=O)NCCN(C)C3CCCCC3)cc12 | 143 µM | 41 µM | 25 µM | inactive | – | – | – | – |
| COC(=O)c1c(NC(=O)c2ccc(OC)cc2)sc2c1CCN(C(C)C)C2 | 87 µM | 40 µM | 25 µM | inactive | – | – | – | – |
| CN(C)CCCNc1c2c(nc3ccccc13)CCC2 | 172 µM | – | 50 µM | – | 32 µM | – | – | – |
| BrCc1ccc(-c2noc(-c3ccncc3)n2)cc1 | – | – | – | – | 1.3 µM | Toxic | inactive | inactive |
| COc1ccc(Nc2cc(C(F)(F)F)ccc2Cl)c(C(=O)O)c1 | > 200 µM | – | 100 µM | – | 29 µM | – | – | – |
| N=C(N)Nc1nc(-c2ccccc2)c2ccccc2n1 | 49 µM | – | 50 µM | – | 21 µM | – | – | – |
| c1ccc(CNc2ccc3c(ccc4c5ccccc5[nH]c34)n2)cc1 | 26 µM | – | 10 µM | – | 114 µM | – | – | – |
| CN(c1ccccc1C(=O)O)S(=O)(=O)c1ccc2c3c(cccc13)C(=O)N2 | > 200 µM | – | – | – | 75 µM | – | – | – |
| CCN1/C(=C/c2ccc3ccccc3[n+]2CC)Sc2cc(NC(C)=O)ccc21 | > 200 µM | – | 200 µM | – | 15 µM | – | – | – |
| CCN1CCN(CCCNC(=O)c2ccc3c(c2)NC(=O)/C(=C\C(=O)c2ccc(OC)cc2)N3)CC1 | > 200 µM | – | – | – | 36 µM | – | – | – |
| CN(C)CCNC(=O)c1cc2c(s1)-c1ccc(Cl)cc1SC2 | 3.9 µM | – | 5 µM | – | 37 µM | – | – | – |
| CC1CCCC(C)N1CCNc1nc2ccccc2c2nc(-c3ccccc3)nn12 (stereo not given) | – | – | – | – | 7.3 µM | Toxic | inactive | inactive |
| CC(C)Nc1ccc(Nc2ccnc3cc4ccccc4cc23)cc1 | – | – | – | – | 4.1 µM | Toxic | inactive | inactive |
| CN(C)CCN(C(=O)c1ccco1)c1nc2cc3c(cc2s1)OCO3 | > 200 µM | – | 100 µM | – | 29 µM | – | – | – |
| CCOC(=O)c1c(NC(=O)/C=C/C(=O)O)sc(C)c1-c1ccccc1 | 159 µM | 30 µM | 25 µM | Active | 374 µM | – | – | – |
| CN(C)CC/N=c1\cc(-c2ccccc2)oc2ccc(Cl)cc12 | – | – | – | – | 6.7 µM | Toxic | inactive | inactive |
| COC(=O)C(C(=O)OC)C(Nc1ccccc1)c1ccccc1 (stereo not given) | > 200 µM | – | – | – | 638 µM | – | – | – |
| CC[n+]1cc(/C=C2\SC=CN2C)c(C)c2cc(OC)c3ccccc3c21 | – | – | – | – | 3.5 µM | Toxic | inactive | inactive |
| c1ccc2nc3c(nc2c1)c1ccccc1n3CCN1CCOCC1 | 72 µM | – | 30 µM | – | 28 µM | – | – | – |
| CCN1CCN(c2ccc(Nc3ccnc4cc5ccccc5cc34)cc2)CC1 | – | – | – | – | 0.5 µM | Toxic | inactive | inactive |
| CN(C)Cc1ccc2ccc3cccc4ccc1c2c34 | 20 µM | 25 µM | 10 µM | inactive | – | – | – | – |
| CN(C)CCc1cc2c(c3c1ccc1ccccc13)OCO2 | – | – | – | – | 5.4 µM | Toxic | inactive | inactive |

| Compound | CC50 at 20 h [1] | EC50 [2] | EC50 [3] | Activity [4] | IC50 [5] | Activity [6] | Activity [7] | Activity [8] |
| --- | --- | --- | --- | --- | --- | --- | --- | --- |
| COc1ccc2nc(NC(=N)N)nc(C)c2c1 | – | – | – | – | 7.4 µM | Toxic | inactive | inactive |
| Cc1ccc(C)n1-c1cccc(C(=O)O)c1 | > 200 µM | – | – | – | 100 µM | – | – | – |
| C/N=C1/c2c(C)c3cc(OC)ccc3n2CCN1C | > 200 µM | – | 75 µM | – | 89 µM | – | – | – |
| O=C1N=C(Nc2cccc(C(=O)O)c2)S/C1=C\c1ccc(-c2ccc(C(=O)O)cc2)o1 | > 200 µM | – | – | – | 30 µM | – | – | – |
| CCN1CCCC1CNC(=O)c1ccc2c(c1)sc1nc(-c3cccc(OC)c3)cn12 (stereo not given) | 75 µM | – | 50 µM | – | 47 µM | – | – | – |
| C=C1C(C(=O)NCc2ccco2)C1C(=O)NCc1ccco1 (stereo not given) | > 200 µM | – | – | – | 272 µM | – | – | – |
| OCC(O)Cn1c2ccc(Br)cc2c2cc(Br)ccc21 (stereo not given) | 29 µM | 23 µM | 10 µM | inactive | – | – | – | – |
| O=C(O)c1cc(Cc2ccc(O)c(C(=O)O)c2)ccc1O | > 200 µM | – | – | – | 51 µM | – | – | – |
| Cc1cc(OCC(=O)NC(Cc2c[nH]c3ccccc23)C(=O)O)cc(C)c1Cl (stereo not given) | > 200 µM | – | 200 µM | – | 73 µM | – | – | – |
| COc1ccc(Nc2nc(N3CCN(C)CC3)nc3ccccc23)c(OC)c1 | 192 µM | 18 µM | 40 µM | inactive | – | – | – | – |
| CCN(CC)CCCNc1nc2cc(OC)c(OC)cc2c2nc(-c3ccccc3)nn12 | – | – | – | – | 5.9 µM | Toxic | inactive | inactive |
| COc1ccc2cc3cc(C(=O)NCCN(C)C)oc3nc2c1 | > 200 µM | – | 75 µM | – | – | – | – | – |
| CCN1CCCC1CNC(=O)c1cc2c(=O)n(C)c3ccccc3c2n1C (stereo not given) | 135 µM | 98 µM | 100 µM | inactive | – | – | – | – |
| CN(C)CC(O)Cn1c2ccc(Cl)cc2c2cc(Cl)ccc21 (stereo not given) | 17 µM | – | 10 µM | – | 12 µM | – | – | – |
| Nc1[nH]c(=S)sc1C(=O)Nc1nccs1 | > 200 µM | – | – | – | 41 µM | – | – | – |
| O=C(O)C1Nc2ccccc2C2C=CCC12 (stereo not given) | > 200 µM | – | – | – | > 400 µM | – | – | – |
| CCN1C(=O)/C(=C\C=C\c2ccco2)C(=O)NC1=S | 72 µM | – | 12 µM | – | 160 µM | – | – | – |
| CC(C)c1ccc(C2Nc3ccc(C(=O)O)cc3C3C=CCC32)cc1 (stereo not given) | > 200 µM | – | 100 µM | – | 100 µM | – | – | – |
| O=C1/C(=C/c2ccc(Br)o2)CC/C1=C\c1ccc(Br)o1 | > 200 µM | – | – | – | 95 µM | – | – | – |
| N#CC1=C(SCc2ccccc2)SC(c2ccccc2O)NC1=O (stereo not given) | > 200 µM | – | 150 µM | – | 250 µM | – | – | – |
| C[n+]1ccc(/C=C/c2ccc3c(c2)OCO3)c2ccccc21 | > 200 µM | – | 75 µM | – | 24 µM | – | – | – |
| O=C(O)c1cc(-c2cccs2)nc2ccc(Br)cc12 | > 200 µM | – | 100 µM | – | 63 µM | – | – | – |

| Compound | CC50 at 20 h [1] | EC50 [2] | EC50 [3] | Activity [4] | IC50 [5] | Activity [6] | Activity [7] | Activity [8] |
| --- | --- | --- | --- | --- | --- | --- | --- | --- |
| Oc1ccc(C2(c3ccc(O)cc3)CCCC2)cc1 | 35 µM | – | 75 µM | – | 71 µM | – | – | – |
| CC1=NN(c2cccc(C(=O)O)c2)C(=O)/C1=C\c1ccc(-c2cccc(Cl)c2C)o1 | > 200 µM | – | 50 µM | – | 14 µM | – | – | – |
| Cc1ccc2oc(=O)c3cc(C(=O)NCCN4CCCCC4C)sc3c2c1 (stereo not given) | 147 µM | – | 50 µM | – | 25 µM | – | – | – |
| CCS(=O)(=O)N1CCN=C1SCc1ccc(Cl)cc1Cl | 166 µM | 90 µM | 25 µM | Active | 188 µM | – | – | – |
| Cc1cc2c(cc3c(=O)n(CC(=O)NCCN4CCOCC4)ncn32)s1 | 100 µM | 23 µM | 25 µM | inactive | – | – | – | – |
| CN(C)/C=C/C=C1C(=O)CCCC1=O | > 200 µM | – | – | – | 86 µM | – | – | – |
| CCN(CC)Cn1nc2c3c(cccc3c1=O)-c1ccccc1-2 | 133 µM | 14 µM | 25 µM | inactive | 25 µM | – | – | – |
| O=C1NC(=S)N(c2ccccc2)C(=O)/C1=C\C=C\c1ccco1 | > 200 µM | – | 50 µM | – | 143 µM | – | – | – |
| CN1CCN(c2cc(-c3ccc(F)cc3)nc(-c3ccccc3)n2)CC1 | 23 µM | 12 µM | 6 µM | inactive | – | – | – | – |
| S=c1nc(-c2ccco2)c2c(=S)[nH]c(=S)[nH]c2[nH]1 | > 200 µM | – | – | – | 142 µM | – | – | – |
| CC1CCN(CCCNC(=O)c2cc3c(=O)n(C)c4ccccc4c3s2)CC1 | 75 µM | – | – | – | 19 µM | – | – | – |
| CCOC(=O)c1cc(-c2ccccc2)n(-c2ccc(C(=O)O)cc2)c1C | > 200 µM | – | 100 µM | – | 120 µM | – | – | – |
| CN1CCc2c(-c3cccs3)nc(OCc3ccccc3Br)c(C#N)c2C1 | 82 µM | – | 40 µM | – | 112 µM | – | – | – |
| Cc1c(C)n(CCN(C)C)c2ccc(C(=O)OCCN(C)C)cc12 [AMINDOCATE] | > 200 µM | – | 75 µM | – | 26 µM | – | – | – |
| COc1ccc2c(C)nc(N/C(N)=N/C(C)=O)nc2c1 | 90 µM | – | 40 µM | – | 16 µM | – | – | – |
| CN(C)CCOC(=O)c1ccc2[nH]c3c(c2c1)CSCC3 [TIPINDOLE] | > 200 µM | – | 100 µM | – | 115 µM | – | – | – |
| O=C(O)c1ccc2c(c1)NC(=O)C(CSCc1ccccc1Cl)N2 (stereo not given) | > 200 µM | – | – | – | 450 µM | – | – | – |
| COc1ccc2c(C)nc(NC(=N)/N=C(\C)c3ccccc3C(=O)O)nc2c1 | 164 µM | – | 50 µM | – | 13 µM | – | – | – |
| CC1=NN(c2ccccc2)C(=O)/C1=C\c1cn(CC(O)CN2CCCCC2)c2ccccc12 (stereo not given) | 79 µM | – | 25 µM | – | 24 µM | – | – | – |
| O=C(/C=C/c1ccco1)/C=C/c1ccco1 | > 200 µM | – | 75 µM | – | 25 µM | – | – | – |
